Legend:
Heart phosphodiesterase [1] = target: T1, Heart phosphodiesterase (Bos taurus, UniProt Q01061+P14100+E1BN64); test: In vitro inhibition of bovine heart phosphodiesterase (PDE I); assay type: protein assay
In short: (§1)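 Bovine heart phosphodiesterase (Klee method) with 1 μM [3H]cAMP as substrate. Poorly soluble compounds were dissolved in 95% EtOH, 2.5% final, then diluted with buffer. […] I50 is the concentration where V0/V = 2, read from a V0/V vs. concentration plot. Each value averages two consecutive runs, in duplicate or triplicate.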

Bos taurus = organism: Bos taurus; test: Compound was evaluated for potency against c-AMP phosphodiesterase relative to theophylline
In short: (§2)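 Bovine heart PDE (Klee method) with 1 μM [3H]cAMP. […] Compounds needing ethanol (2.5% final) are compared with a theophylline control run with ethanol; the others with one run without ethanol. Potency is expressed relative to that theophylline control.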

Rattus norvegicus [2] = test: Decrease in arterial blood pressure in anesthetized rats at 10 mg/kg intravenous femoral injection; assay type: functional, Artery; parameters: unit not given here
Rattus norvegicus [3] = test: Decrease in arterial blood pressure in anesthetized rats at 15 mg/kg after intravenous femoral injection; assay type: functional, Artery; parameters: unit not given here
Rattus norvegicus [4] = test: Decrease in arterial blood pressure in anesthetized rats at 2.5 mg/kg intravenous femoral injection; assay type: functional, Artery; parameters: unit not given here
Rattus norvegicus [5] = test: Decrease in arterial blood pressure in anesthetized rats at 30 mg/kg intravenous femoral injection; assay type: functional, Artery
Rattus norvegicus [6] = test: Decrease in arterial blood pressure in anesthetized rats at 5 mg/kg intravenous femoral injection; assay type: functional, Artery; parameters: unit not given here
Rattus norvegicus [7] = test: Decrease in arterial blood pressure in anesthetized rats at 60 mg/kg intravenous femoral injection; assay type: functional, Artery
Heart phosphodiesterase [8] = target: T1, Heart phosphodiesterase; test: Inhibition of bovine heart cAMP-phosphodiesterase (Insoluble); assay type: protein assay; in short: as §1
[9] = target: Heart phosphodiesterase (Bos taurus) (UniProt Q01061+P14100+E1BN64); test: Inhibition of bovine heart cAMP-phosphodiesterase relative to theophylline (Insoluble); assay type: protein assay; in short: as §2
Heart phosphodiesterase [10] = target: T1, Heart phosphodiesterase; test: Inhibition of bovine heart cAMP-phosphodiesterase with ethanol; assay type: protein assay
In short: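 Bovine heart PDE, Klee method with 1 μM [3H]cAMP as substrate. Compounds were predissolved in 95% EtOH, giving 2.5% ethanol final, then diluted in buffer. A theophylline control was run with ethanol present. […] I50 was taken where V0/V = 2 from a V0/V vs concentration plot. Each value averages two consecutive runs, done in duplicate or triplicate.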

Rattus norvegicus [11] = test: Decrease in blood pressure at 15 mg/kg in rat; assay type: functional
In short: (§3)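 Male Sprague-Dawley rats (250–385 g), pentobarbital-anesthetized (50 mg/kg ip); right femoral artery cannulated for arterial pressure via transducer, left femoral vein for iv dosing. Each injection flushed with 0.3 mL saline, preceded by equal-volume saline control; 5-min intervals or until pressure returned to baseline. Fall in mean arterial pressure expressed relative to theophylline 2.5 mg/kg control in same animal; n determinations given.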

Rattus norvegicus [12] = test: Decrease in blood pressure at 2.5 mg/kg in rat; assay type: functional; in short: as §3
Rattus norvegicus [13] = test: Decrease in blood pressure at 5 mg/kg in rat; assay type: functional; in short: as §3

SMILES | I50 (Heart phosphodiesterase [1]) [µM] | Relative potency (Bos taurus) | other results
CCC1C(=O)N(CC2CC2)c2scc(-c3ccccc3)[n+]2C1=O (configuration not stated) | 287 | 1.5 | 
CC[N+]1=C2SC=NN2C(=O)CC1=O | 774 | 0.5 | 
CC[N+]1=C2SC=NN2C(=O)C(Cc2ccccc2)C1=O (configuration not stated) | 52 | 7.9 | 
CCC1C(=O)N2C=CSC2=[N+](CC2CC2)C1=O (configuration not stated) | 396 | 0.7 | 
CCc1n[n+]2c(s1)N(CC)C(=O)C(C)C2=O (configuration not stated) | 2411 | 0.1 | 
CC(C)Cn1c(=O)n(C)c(=O)c2nc[nH]c21 [ISOBUTYLMETHYLXANTHINE] | 9.9 | 28.9 | 
CCCCN1C(=O)CC(=O)[n+]2ccsc21 |  |  | Mean arterial blood pressure (Rattus norvegicus [2]): 1.2; Mean arterial blood pressure (Rattus norvegicus [3]): 1.2; Mean arterial blood pressure (Rattus norvegicus [4]): 0.9; Mean arterial blood pressure (Rattus norvegicus [5]): 2.9; Mean arterial blood pressure (Rattus norvegicus [6]): 0.6
CCCCCC1C(=O)N(CC)c2scn[n+]2C1=O (configuration not stated) | 156 | 2.6 | 
CCN1C(=O)C(C)C(=O)[n+]2nc(C)sc21 (configuration not stated) | 2453 | 0.1 | Mean arterial blood pressure (Rattus norvegicus [2]): 0.4; Mean arterial blood pressure (Rattus norvegicus [3]): 0.5; Mean arterial blood pressure (Rattus norvegicus [4]): 0.2; Mean arterial blood pressure (Rattus norvegicus [6]): 0.3
CCC1C(=O)N2N=CSC2=[N+](CC)C1=O (configuration not stated) | 550 | 0.7 | Mean arterial blood pressure (Rattus norvegicus [2]): 1.6; Mean arterial blood pressure (Rattus norvegicus [3]): 0.7; Mean arterial blood pressure (Rattus norvegicus [4]): 0.4; Mean arterial blood pressure (Rattus norvegicus [6]): 0.6
CCN1C(=O)C(Cc2ccc(Cl)cc2)C(=O)[n+]2ncsc21 (configuration not stated) | 9.6 | 42.9 | 
CCCC1C(=O)N(CC)c2scn[n+]2C1=O (configuration not stated) | 252 | 1.6 | 
CCC1C(=O)N(CC)c2scc[n+]2C1=O (configuration not stated) | 858 | 0.3 | Mean arterial blood pressure (Rattus norvegicus [2]): 0.8; Mean arterial blood pressure (Rattus norvegicus [3]): 1.2; Mean arterial blood pressure (Rattus norvegicus [4]): 0.3; Mean arterial blood pressure (Rattus norvegicus [6]): 0.6
CC[N+]1=C2SC=NN2C(=O)C(C)C1=O (configuration not stated) | 1160 | 0.4 | Mean arterial blood pressure (Rattus norvegicus [2]): 1.6; Mean arterial blood pressure (Rattus norvegicus [3]): 1.2; Mean arterial blood pressure (Rattus norvegicus [4]): 0.9; Mean arterial blood pressure (Rattus norvegicus [5]): 7.5; Mean arterial blood pressure (Rattus norvegicus [6]): 2.2
CCC1C(=O)N(CC)c2sc(C)n[n+]2C1=O (configuration not stated) | 1689 | 0.2 | Mean arterial blood pressure (Rattus norvegicus [2]): 0.6; Mean arterial blood pressure (Rattus norvegicus [3]): 0.3; Mean arterial blood pressure (Rattus norvegicus [4]): 0; Mean arterial blood pressure (Rattus norvegicus [5]): 1.2; Mean arterial blood pressure (Rattus norvegicus [6]): 0.3; Mean arterial blood pressure (Rattus norvegicus [7]): 1.9
Cn1c(=O)c2[nH]cnc2n(C)c1=O |  | 1 | 
CCc1n[n+]2c(s1)N(CC)C(=O)C(CC)C2=O (configuration not stated) | 1980 | 0.1 | 
CCC(C)C1C(=O)N(CC)c2scn[n+]2C1=O (configuration not stated) | 233 | 1.8 | 
CC1C(=O)N(Cc2cccc(Cl)c2)c2scc(-c3ccccc3)[n+]2C1=O (configuration not stated) | 152 | 2.7 | 
CCC1C(=O)N(CC)c2scc(C)[n+]2C1=O (configuration not stated) | 412 | 0.7 | 
CCN1C(=O)C(c2ccccc2)C(=O)[n+]2ncsc21 (configuration not stated) | 24 | 17.2 | 
CCN1C(=O)C(C(C)C)C(=O)[n+]2ncsc21 (configuration not stated) | 254 | 1.6 | 
O=C1CC(=O)[n+]2ccsc2N1Cc1cccc(Cl)c1 | 308 | 1.3 | 
CCN1C(=O)C(Cc2ccc(OC)cc2)C(=O)[n+]2ncsc21 (configuration not stated) |  |  | I50 (Heart phosphodiesterase [8]): Insoluble; Relative potency [9]: Insoluble
CCN1C(=O)C(CC(C)C)C(=O)[n+]2ncsc21 (configuration not stated) | 154 | 2.7 | 
Cn1c(=O)c2nc[nH]c2n(C)c1=O.O [THEOPHYLLINE] |  |  | I50 (Heart phosphodiesterase [10]): 412 µM; Blood pressure (Rattus norvegicus [11]): 31.9 mmHg; Blood pressure (Rattus norvegicus [12]): 13.5 mmHg; Blood pressure (Rattus norvegicus [13]): 31.6 mmHg; Mean arterial blood pressure (Rattus norvegicus [3]): 2.36; Mean arterial blood pressure (Rattus norvegicus [4]): 1; Mean arterial blood pressure (Rattus norvegicus [6]): 2.34
